# The list is not random: actives were taken first. Their share in the collection is about 3.9%.
# ABCB6 inh 2 = inhibitors of human ABC transporter ABCB6. actives 0.19% (n = 360,000). K562-ABCB6 porphyrin accumulation, flow cytometry, 1 h; stronger effect = lower value. fluorescence ratio to DMSO, % at 10 µM. AID 602162;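 active means fluorescence ratio to DMSO below 75%, the collection mean minus 3 SD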;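 further: signal is porphyrin accumulated inside mitochondria; 100% equals median channel fluorescence of DMSO control wells; lower ratio means ABCB6 inhibition with less porphyrin fluorescence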
# SR-BI HDL uptake = mouse SR-BI HDL lipid transfer inhibition | Q61009 | ldlA[mSR-BI] CHO cells, DiI-HDL uptake fluorescence, 3 h | inhibition, % at 12.5 µM | actives 0.96% (n = 320,000);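 active means mean replicate inhibition of at least 70% and a set share of replicates each scoring 70 or more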;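 further: 0% = median of neutral control wells and 100% = median of positive control wells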
# HIF activator = HIF pathway transcriptional activation; U2OS HRE-luciferase reporter, luminescence; normalized: DMSO 0%, desferrioxamine 100%; activation, % at 7.5 µM (by protocol); actives 0.32% (n = 300,000);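 active means mean activation of at least 10% of the iron chelator positive control signal, with at least half of replicates also reaching 10%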
# SR-BI DiI-HDL act = enhances SR-BI lipid uptake from DiI-HDL | CHO ldlA[mSR-BI] cells, DiI-HDL uptake fluorescence, 3 h; 100 = double the neutral-control signal | activation, % at 12.5 µM | actives 0.096% (n = 320,000);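 active means mean replicate activation of at least 60% and every replicate at or above 60%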;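 further: 0% = median plate neutral-control signal and 100% = twice that signal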
#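 system = CHO ldlA[mSR-BI] cells, LDL receptor-null, SR-BI overexpressing | medium = Ham's F12 with 0.5% BSA, HEPES 25 mM, pH 7.4 | probe or stimulus = DiI-HDL 10 µg/mL | compound dosing = single-point compound dose | incubation = compound exposure 3 h, 37 °C | technique = DiI fluorescence, bottom read | read-out = cell-associated DiI fluorescence as measure of HDL uptake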
# GAA850 FXN act = increases GAA850 frataxin promoter reporter activity. HEK293 lucGAA850 FXN promoter luciferase reporter, 24 h; percent of 10 µM SAHA response. actives 0.56% (n = 360,000). AID 540364. activation, % at 6 µM;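 active means activation above the average of all compounds screened plus 3 SD, cutoff fixed separately per campaign, cut at about 7.5% in these data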;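 further: 0% = DMSO wells and 100% = 10 µM SAHA wells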
# AHR act = human AHR activation. AID 2796. P35869. actives 2.5% (n = 320,000). AHR-responsive luciferase reporter cells, luminescence. activation, % at 5 µM; in the data active means activation above about 47%;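 further: 0% = vehicle wells and 100% = reference agonist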
# Target sequence (P35869 whole entry, looked up): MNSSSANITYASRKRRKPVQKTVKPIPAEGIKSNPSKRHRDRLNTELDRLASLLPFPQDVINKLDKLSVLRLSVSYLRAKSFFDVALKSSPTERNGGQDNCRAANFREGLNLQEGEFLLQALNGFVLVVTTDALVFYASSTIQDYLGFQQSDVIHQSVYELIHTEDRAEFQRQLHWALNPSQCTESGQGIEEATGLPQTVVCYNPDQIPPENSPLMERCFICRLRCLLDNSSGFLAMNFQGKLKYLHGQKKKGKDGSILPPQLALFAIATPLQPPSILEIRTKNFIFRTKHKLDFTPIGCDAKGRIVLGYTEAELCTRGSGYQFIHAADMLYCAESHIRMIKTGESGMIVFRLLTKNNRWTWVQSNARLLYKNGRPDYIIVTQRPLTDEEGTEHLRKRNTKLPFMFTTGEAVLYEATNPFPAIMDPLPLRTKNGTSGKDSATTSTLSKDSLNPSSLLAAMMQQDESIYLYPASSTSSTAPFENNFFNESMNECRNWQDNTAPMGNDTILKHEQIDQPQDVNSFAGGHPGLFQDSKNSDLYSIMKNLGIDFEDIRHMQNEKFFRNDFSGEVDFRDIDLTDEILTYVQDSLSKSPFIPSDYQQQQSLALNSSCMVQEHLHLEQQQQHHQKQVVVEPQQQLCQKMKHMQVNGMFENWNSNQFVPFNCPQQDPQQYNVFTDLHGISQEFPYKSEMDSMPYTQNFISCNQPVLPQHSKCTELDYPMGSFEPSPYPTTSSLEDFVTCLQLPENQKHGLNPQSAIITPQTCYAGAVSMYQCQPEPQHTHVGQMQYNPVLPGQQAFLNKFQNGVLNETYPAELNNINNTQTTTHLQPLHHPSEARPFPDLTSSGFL
# * hit, by the source's call; nt = no result given.
SMILES,ABCB6 inh 2,SR-BI HDL uptake,HIF activator,SR-BI DiI-HDL act,GAA850 FXN act,AHR act
Cc1occc1C(=O)Nc1nnc(-c2cccs2)s1,97,-12,2,12,5,76*
CCOC(=O)c1cc(NC(=O)N2CCCc3ccccc32)c(C)nc1C,110,27,-1,-27,0,14
O=C(COc1ccc(/C=N/NC(=O)CSCc2ccc([N+](=O)[O-])cc2)cc1)NCc1ccco1,94,14,0,-14,0,-2
Cc1ccccc1NC(=O)c1ccc(Cl)c(NC(=O)c2ccncc2)c1,104,-10,-1,10,-1,48*
Cc1cc(C(=O)Nc2sc3c(c2C#N)CCC(C)C3)cs1 (centres undefined),102,75*,3,-75,5,14
O=[N+]([O-])c1ccccc1CSc1nc2ccccc2o1,101,22,-5,-22,3,48*
COc1ccc(Br)cc1Cn1nnc(C(=O)Nc2ccc3c(c2)OCCO3)c1N,95,23,1,-23,0,60*
COc1cccc(Nc2nc(NCCO)nc(N3CCCC3)n2)c1,94,1,0,-1,2,48*
Cc1cccc(C)c1N1CCN(c2cc(Cl)nc(N)n2)CC1,94,3,1,-3,-1,1
O=C(Cc1cccs1)N=Nc1c(O)[nH]c2ccccc12,99,nt,1,nt,5,8
c1ccc2c(NCCc3c[nH]c4ccccc34)c3ccccc3nc2c1,89,-6,13*,6,4,46
CC(C)C(NC(=O)C1CCCCC1)C(=O)N1CCN(c2ccc(F)cc2)CC1 (centres undefined),100,-3,-1,3,-1,-3
O=c1cccc2n1Cc1cc3ccccc3nc1-2,99,-18,3,18,6,58*
COc1cc(/C=N/NC(=O)c2ccncc2)ccc1OC(=O)c1cc(OC)c(OC)c(OC)c1,88,77*,0,-77,1,2
O=C(/C=C/c1ccc(OC(F)F)cc1)Nc1cccc(S(=O)(=O)N2CCOCC2)c1,98,80*,2,-80,0,-3
CCOC(=O)CSc1nc(C2CC2)cc(-c2ccc(F)cc2)c1C#N,91,72*,1,-72,-1,3
Cc1nc(N2CCN(C(=O)c3ccco3)CC2)c2c3c(sc2n1)CCCC3,102,65,0,-65,-2,1
COc1ccc(-n2c(C)cc(C(=O)CN3C(=O)c4ccccc4C3=O)c2C)cc1,97,-6,0,6,4,5
O=C(N/N=C\c1cccc(Cl)c1)c1ccc(Cn2cc(Br)c([N+](=O)[O-])n2)o1,98,18,-24,-18,3,28
COc1ccc(-c2cncc3nccn23)cc1OC,96,nt,nt,nt,3,nt
CN(C)/N=C/c1ccc([N+](=O)[O-])cc1[N+](=O)[O-],102,7,-1,-7,-1,59*
COc1cc(NC(=O)c2ccc(Cl)cc2)c(OC)cc1NC(=O)CN1CCOCC1,104,19,2,-19,1,48*
O=C1CSC(c2ccccc2)N1CCc1ccccc1 (centres undefined),94,4,-1,-4,1,3
COc1ccc(-c2nc(C#N)c(NCCCn3ccnc3)o2)cc1OC,92,5,1,-5,4,70*
CCc1nc(Nc2ccc(N3CCN(C(C)=O)CC3)cc2)c2oc3ccccc3c2n1,120,75*,0,-75,0,7
SMILES,ABCB6 inh 2,SR-BI HDL uptake,HIF activator,SR-BI DiI-HDL act,GAA850 FXN act,AHR act
O=C(Nc1nc(-c2ccccc2)cs1)c1cccs1,87,nt,0,nt,4,4
Brc1csc(/C=N/Nc2nc3ccccc3s2)c1,102,47,4,-47,4,100*
Cc1ccccc1Cn1cc(NC(=O)c2cc(C3CC3)on2)cn1,98,nt,1,nt,1,74*
CC(=O)n1cc([C@H]2C=C(C(=O)NCc3ccccc3)O[C@@H](OCc3ccc(CO)cc3)C2)c2ccccc21,99,3,0,-3,-2,65*
CC(C)(C)c1ccc(S(=O)(=O)NC(=O)C2(C)CCN2C(=O)C2(c3ccccc3)CC2)cc1 (centres undefined),95,nt,nt,nt,0,nt
Cc1ccccc1OCC(=O)OCC(=O)NCCNC(=O)COC(=O)COc1ccccc1C,101,-23,0,23,3,1
COc1ccc(-c2csc(C(C#N)=C(O)CSc3nccn3C)n2)cc1OC,103,-28,nt,28,1,nt
O=C1[C@H]2[C@@H](c3ccc(F)cc3)N3C(=O)N(c4cccc(Cl)c4)C(=O)[C@@]3(Cc3ccc(Cl)cc3)[C@H]2C(=O)N1C1CCCCC1,100,-37,0,37,0,0
O=C(CCl)c1ccc2c(c1)CCN2C(=O)C1CC1,nt,nt,35*,nt,nt,-4
Cn1c(=N)n(CC(=O)c2ccc(Cl)c(Cl)c2)c2ccccc21,91,-5,-29,5,-8,54*
O=C(Cn1ccc([N+](=O)[O-])n1)Nc1nc2ccccc2s1,97,nt,nt,nt,4,14
COCCCNC(=O)c1ccc(Cn2c(=O)c3ccccc3n(CC(=O)NCCc3ccc(OC)c(OC)c3)c2=O)cc1,92,81*,0,-81,0,-2
CCN(C(=O)COC(=O)c1cccs1)c1c(N)n(Cc2ccccc2)c(=O)[nH]c1=O,99,-17,0,17,4,1
COc1ccc(/C=C2\CCOC2=O)cc1,98,-35,1,35,2,4
Cc1cccc(Nc2nc(N)nc(-c3oc4ccccc4c3C)n2)c1,97,12,6,-12,1,-7
Cc1ccc(/C=N/NC(=O)NC2CCCCC2)o1,100,-14,0,14,7,22
COc1ccc(Nc2cc(C(=O)NC3CCCC3)c3ccccc3n2)c(OC)c1,102,88*,1,-88,-2,5
CC1=C(C(=O)N2CCOCC2)C(c2cccc(C)c2)NC(=S)N1 (centres undefined),96,2,nt,-2,-4,-1
Cc1nn(-c2ccccc2)c(N2CCCC2)c1/C=N/NC(=O)c1cc(-c2ccccn2)nc2ccccc12,96,64,-3,-64,2,47
C#CCOCCOCCOCCNc1nc(N2CCN(C(=O)[C@H](CCCCN)n3cc(CN)nn3)CC2)nc(N2CCN(C(=O)[C@H](CCC(=O)O)n3cc([C@@H](N)CCSC)nn3)CC2)n1,98,-8,nt,8,2,-2
Cc1cccn2c(=O)c3cc(C(=O)NCC(C)C)sc3nc12,101,20,0,-20,0,-4
